Measurements: ChEMBL document CHEMBL2346635, “6-Oxo and 6-thio purine analogs as antimycobacterial agents” (Bioorg Med Chem, 2013)
≈ marks a conversion by molar mass, not a printed value. Calls of active or inactive are those of the source. The calls are words filed in the database; no cut-off is given here.

What was measured:
[1] = test system: Mycobacterium tuberculosis; experiment: Antimycobacterial activity against Mycobacterium tuberculosis H37Rv ATCC 27294 assessed as growth inhibition by radiometric BACTEC assay; assay type: functional
[2] = test system: Mycobacterium tuberculosis; experiment: Antimycobacterial activity against Mycobacterium tuberculosis H37Ra ATCC 25177 assessed as growth inhibition by Alamar blue microdilution broth assay; assay type: functional
Procedure, shortened: (§1)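 Alamar blue colorimetric microdilution in Middlebrook 7H9 broth with 0.2% glycerol and ADC enrichment. Primary screen at 1.28 and 12.8 µg/mL. Actives (≤12.8 µg/mL) retested in two-fold dilutions. MIC99 is the lowest concentration giving complete growth inhibition.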

[3] = test system: Mycobacterium tuberculosis; experiment: Antimycobacterial activity against Mycobacterium tuberculosis H37Rv ATCC 27294 assessed as growth inhibition at 6.25 ug/ml by radiometric BACTEC assay; assay type: functional
Procedure, shortened: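 Primary screen at a single 6.25 µg/mL in radiometric BACTEC 12B medium. Value is percent growth inhibition.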

Mycobacterium avium = experiment: Antimycobacterial activity against Mycobacterium avium Nj211 assessed as growth inhibition by Alamar blue microdilution broth assay; assay type: functional; procedure, shortened: as §1
[4] = Selectivity index, ratio of CC50 for african green monkey Vero cells to MIC90 for Mycobacterium tuberculosis H37Rv ATCC 27294; assay type: functional
Procedure, shortened: (§2)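 SI calculated as VERO CC50 (non-radioactive proliferation assay) divided by H37Rv MIC90 from radiometric BACTEC in 12B medium.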

Vero = experiment: Cytotoxicity against african green monkey Vero cells by non-radioactive cell proliferation assay; assay type: cell-based; conditions: chlorocebus sabaeus, vero
[5] = Selectivity index, ratio of CC50 for african green monkey Vero cells to MIC for Mycobacterium tuberculosis H37Rv ATCC 27294; assay type: functional; procedure, shortened: as §2

SMILES	MIC90 [1]	MIC99 [2]	inhibition at 6.25 µg/mL [3]	MIC99 (Mycobacterium avium)	inhibition [3]	Selectivity Index [4]	CC50 (Vero)	MIC [1]	Selectivity Index [5]
Clc1ccc(COc2ncnc3[nH]cnc23)cc1Cl	> 6.25 µg/mL	> 12.8 µg/mL	21%	> 12.8 µg/mL					
CC(C)Oc1nc(Cl)nc2[nH]cnc12	> 6.25 µg/mL	> 12.8 µg/mL	23%	> 12.8 µg/mL					
CCCCCCCCCCSc1nc(SCCCCCCCCCC)c2ncn(COCCO)c2n1					inactive				
Cc1ccc(Oc2nc(N)nc3[nH]cnc23)cc1					inactive				
CCCCCCCCCCSc1ncnc2c1ncn2CC#N	1.56 µg/mL (≈ 4.71 µM)	> 12.8 µg/mL	97%	> 12.8 µg/mL					
Nc1nc(OCc2ccccc2)c2nc[nH]c2n1					inactive				
c1nc(OCC2CCCCC2)c2nc[nH]c2n1	> 6.25 µg/mL	> 12.8 µg/mL	6%	> 12.8 µg/mL					
CCCCCCCCCCOc1nc(N)nc2c1ncn2CC(=O)OCC	> 6.25 µg/mL	> 12.8 µg/mL	14%	> 12.8 µg/mL					
Nc1nc(OCC2CCCCC2)c2nc[nH]c2n1	> 6.25 µg/mL	> 12.8 µg/mL	93%	> 12.8 µg/mL					
Clc1nc(OCc2ccc(Cl)c(Cl)c2)c2nc[nH]c2n1	> 6.25 µg/mL	> 12.8 µg/mL	35%	> 12.8 µg/mL					
CCCCCCCCCCSc1nc(N)nc2c1ncn2CC	6.25 µg/mL (≈ 18.6 µM)	> 12.8 µg/mL	97%	> 12.8 µg/mL		2	12.32 µg/mL (≈ 36.7 µM)		
CCCCCCCCCCOc1nc(N)nc2c1ncn2CC(=O)N[C@@H](Cc1ccccc1)C(=O)OCC					inactive				
CCCCCCCCCCOc1nc(N)nc2c1ncn2CC(=O)O					inactive				
CCCCCCCCCCSc1nc(N)nc2c1ncn2CC(O)CO (stereo unspecified)	> 6.25 µg/mL	> 12.8 µg/mL	49%	> 12.8 µg/mL					
CCCCCCCCCCSc1nc(NC(C)=O)nc2[nH]cnc12	> 6.25 µg/mL	> 12.8 µg/mL	35%	> 12.8 µg/mL					
CCCCCCCCCCSc1ncnc2c1ncn2NC(C)=O	> 6.25 µg/mL	> 12.8 µg/mL	92%	> 12.8 µg/mL					

SMILES	MIC90 [1]	MIC99 [2]	inhibition at 6.25 µg/mL [3]	MIC99 (Mycobacterium avium)	inhibition [3]	Selectivity Index [4]	CC50 (Vero)	MIC [1]	Selectivity Index [5]
CCCCCCCCCCSc1ncnc2c1ncn2CCCC	6.25 µg/mL (≈ 17.9 µM)	> 12.8 µg/mL	98%	> 12.8 µg/mL					
Clc1nc(OCC2CCCCC2)c2[nH]cnc2n1					inactive				
CCCCCCCCCCSc1nc(CC)nc2[nH]cnc12	> 6.25 µg/mL	> 12.8 µg/mL	84%	> 12.8 µg/mL					
CCCCCCCCCCSc1nc(N)nc2c1ncn2CC(=O)N[C@H](C)C(=O)OC	> 6.25 µg/mL	> 12.8 µg/mL	7%	> 12.8 µg/mL					
C=CCn1cnc2c(SCCCCCCCCCC)ncnc21	6.25 µg/mL (≈ 18.8 µM)	> 12.8 µg/mL	93%	> 12.8 µg/mL					
CCCCCCCCCCSc1ncnc2c1ncn2C1CCCCCC1	> 6.25 µg/mL	> 12.8 µg/mL	81%	> 12.8 µg/mL					
O=S(=O)(Nc1ccccc1)n1cnc2c(=S)[nH]cnc21					inactive			0.78 µg/mL (≈ 2.54 µM)	>256
CC(C)Oc1ncnc2[nH]cnc12 [6-[(ISOPROPYL)OXY]PURINE]	> 6.25 µg/mL	> 12.8 µg/mL	23%	> 12.8 µg/mL					
CCCCCCCCCCOc1nc(N)nc2[nH]cnc12	3.13 µg/mL (≈ 10.7 µM)	> 12.8 µg/mL	91%	> 12.8 µg/mL					
Nc1nc(Cl)c2ncn(CC(=O)O)c2n1					inactive				
CCCCCCCCCCCCOc1ncnc2[nH]cnc12 [6-(DODECYLOXY)PURINE]	> 6.25 µg/mL	> 12.8 µg/mL	56%	> 12.8 µg/mL					
CCCCCCCCCCOc1nc(N)nc2c1ncn2CC(=O)N[C@@H](C)C(=O)OC					inactive				
Nc1nc(Oc2ccc(Cl)cc2)c2nc[nH]c2n1	> 6.25 µg/mL	> 12.8 µg/mL	20%	> 12.8 µg/mL					
CCCCCCCCCCSc1ncnc2c1ncn2CC	> 6.25 µg/mL	> 12.8 µg/mL	89%	> 12.8 µg/mL					
c1ccc(Cn2cnc3c(-c4ccco4)ncnc32)cc1 [9-BENZYL-6-(FURAN-2-YL)-9H-PURINE]					inactive			[…]	[…]
Nc1nc(Oc2ccccc2)c2[nH]cnc2n1					inactive				
